Results reported in ChEMBL document CHEMBL3817762, “Monoacidic Inhibitors of the Kelch-like ECH-Associated Protein 1: Nuclear Factor Erythroid 2-Related Factor 2 (KEAP1:NRF2) Protein-Protein Interaction with High Cell Potency Identified by Fragment-Based Discovery” (J Med Chem, 2016).

What was measured:
Assay type in all cases: ADME, organism-based
[1] = Drug level in Han Wistar rat blood at 50 umol/kg, iv dosed up to 6 hrs infusions by LC-MS/MS analysis; details: whole blood, read-out: Drug uptake
Summary of the method: (§1)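 Han Wistar rats (250-300 g, n=8/group) received the compound by IV infusion over 6 h at 10, 35 or 50 µmol/kg. Blood concentration was taken as the steady-state level over the 6 h infusion period.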

[2] = Drug level in Han Wistar rat blood at 10 umol/kg, iv dosed up to 6 hrs infusions by LC-MS/MS analysis; details: whole blood, read-out: Drug uptake; summary of the method: as §1
[3] = Drug level in Han Wistar rat blood at 35 umol/kg, iv dosed up to 6 hrs infusions by LC-MS/MS analysis; details: whole blood, read-out: Drug uptake; summary of the method: as §1
[4] = Systemic oral bioavailability in Han Wistar rat at 2 mg/kg after 24 hrs by LC-MS/MS analysis; details: in vivo
Summary of the method: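 Han Wistar rats (n=3) were dosed IV and PO in a crossover design with a two-day washout. Blood was sampled over 24 h and analysed by LC/MS/MS.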

concentration at 6 h [1]: 1440 nM
concentration at 6 h [2]: 407 nM
concentration at 6 h [3]: 946 nM
bioavailability [4]: 7%
SMILES: COc1cc([C@@H](CC(=O)O)c2ccc(C)c(CN3C[C@@H](C)Oc4ccccc4S3(=O)=O)c2)cc2nnn(C)c12
